Test results taken from the RNAGym collection of RNA variant scans (doi:10.1002/anie.201605470).

B1: Osa-1-4 twister ribozyme (parent)
chain: CCGCCUAACACUGCCAAUGCCGGUCCCAAGCCCGGAUAAAAGUGGAGGGGGCGG

Variants of: B1
Assay: self-cleavage, relative activity (ratio to wild type); higher = more cleavage; co-transcriptional
Summary of the method: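 The 48 positions downstream of the cleavage site in a DNA template for a 54-nucleotide Oryza sativa twister ribozyme carried 97 % wild-type base and 1 % of each other base. After in vitro transcription (2 h, 37 °C) with co-transcriptional self-cleavage, the RNA was reverse-transcribed with a template-switching oligonucleotide, PCR-amplified and deep-sequenced. Relative activity is the fraction cleaved, judged by reads with or without upstream sequence and normalised to wild type.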
With CCGCCUAACACUGCCAAUGCCGGCCCCAAGCCCGGAUAAAAGCGGAGGGGGCGG [U24C U43C] the self-cleavage was 0.06.
For CCGCCUAACACUGCCAAUGCCGGCCCCAAGCCCGGAUAAAAGGGGAGGGGGCGG [U24C U43G], the self-cleavage was 0.05.
In the case of CCGCCUAACACUGCCAAUGCCGGCCCCAAGCCCGGAUAAAAGAGGAGGGGGCGG [U24C U43A], the self-cleavage is reported as 0.08.
CCGCCUAACACUGCCAAUUCCGGUACCAAGCCCGGAUAAAAGUGGAGGGGGCGG [C25A G19U] gave a self-cleavage of 0.04.
With CCGCCUAACACUGCCAAUACCGGUACCAAGCCCGGAUAAAAGUGGAGGGGGCGG [C25A G19A] the self-cleavage was 0.06.
Work on CCGCCUAACACUGCCAAUCCCGGUACCAAGCCCGGAUAAAAGUGGAGGGGGCGG [C25A G19C] yielded a self-cleavage of 0.03.
In the case of CCGCCUAACACUGCCAAUGCCGGUACCAAGCGCGGAUAAAAGUGGAGGGGGCGG [C25A C32G], the self-cleavage is reported as 0.05.
Work on CCGCCUAACACUGCCAAUGCCGGUACCAAGCUCGGAUAAAAGUGGAGGGGGCGG [C25A C32U] yielded a self-cleavage of 0.04.
For CCGCCUAACACUGCCAAUGCCGGUACCAAGCACGGAUAAAAGUGGAGGGGGCGG [C25A C32A], the self-cleavage was 0.08.
For CCGCCUAACACUGCCAAUGCCGGUACCAAGCCCGGAUAAAAGUGGAGGAGGCGG [C25A G49A], the self-cleavage was 0.13.
For CCGCCUAACACUGCCAAUGCCGGUACCAAGCCCGGAUAAAAGUGGAGGUGGCGG [C25A G49U], the self-cleavage was 0.82.
CCGCCUAACACUGCCAAUGCCGGUACCAAGCCCGGAUAAAAGUGGAGGCGGCGG [C25A G49C] gave a self-cleavage of 0.04.
With CCGCCUAACACUGCCAAUGCCGGUACCAACCCCGGAUAAAAGUGGAGGGGGCGG [C25A G30C] the self-cleavage was 0.02.
Work on CCGCCUAACACUGCCAAUGCCGGUACCAAACCCGGAUAAAAGUGGAGGGGGCGG [C25A G30A] yielded a self-cleavage of 0.02.
Work on CCGCCUAACACUGCCAAUGCCGGUACCAAUCCCGGAUAAAAGUGGAGGGGGCGG [C25A G30U] yielded a self-cleavage of 0.02.
CCGCCUAACACUGCCAAUGCCGGUACCAAGCCCGGAUAAAAGUGGAGGGCGCGG [C25A G50C] gave a self-cleavage of 0.27.
Work on CCGCCUAACACUGCCAAUGCCGGUACCAAGCCCGGAUAAAAGUGGAGGGUGCGG [C25A G50U] yielded a self-cleavage of 0.42.
Variant CCGCCUAACACUGCCAAUGCCGGUACCAAGCCCGGAUAAAAGUGGAGGGAGCGG [C25A G50A] has a self-cleavage of 0.59.
Variant CCGCCUAACACUGCCAAUGCCGGUACCAAGCCCCGAUAAAAGUGGAGGGGGCGG [C25A G34C] has a self-cleavage of 0.06.
For CCGCCUAACACUGCCAAUGCCGGUACCAAGCCCUGAUAAAAGUGGAGGGGGCGG [C25A G34U], the self-cleavage was 0.11.
CCGCCUAACACUGCCAAUGCCGGUACCAAGCCCAGAUAAAAGUGGAGGGGGCGG [C25A G34A] gave a self-cleavage of 0.11.
For CCGCCUAACACUGCCAAUGCCGGACCCAAGCCCGGAUAAAAGUGGAGGGGGCGG [U24A], the self-cleavage was 0.42.
CCGCCUAACACUGCCAAUGCCGGCCCCAAGCCCGGAUAAAAGUGGAGGGGGCGG [U24C] showed a self-cleavage of 0.53.
With CCGCCUAACACUGCCAAUGCCGGGCCCAAGCCCGGAUAAAAGUGGAGGGGGCGG [U24G] the self-cleavage was 0.03.
In the case of CCGCCUAACACUGCCAAUGCCGGUAACAAGCCCGGAUAAAAGUGGAGGGGGCGG [C25A C26A], the self-cleavage is reported as 0.04.
Work on CCGCCUAACACUGCCAAUGCCGGUAGCAAGCCCGGAUAAAAGUGGAGGGGGCGG [C25A C26G] yielded a self-cleavage of 0.05.
Variant CCGCCUAACACUGCCAAUGCCGGUAUCAAGCCCGGAUAAAAGUGGAGGGGGCGG [C25A C26U] has a self-cleavage of 0.08.
Work on CCGCCUAACACUGCCAAUGCCGGCCCCAAGCCCGGACAAAAGUGGAGGGGGCGG [U24C U37C] yielded a self-cleavage of 0.51.
For CCGCCUAACACUGCCAAUGCCGGCCCCAAGCCCGGAGAAAAGUGGAGGGGGCGG [U24C U37G], the self-cleavage was 0.55.
Variant CCGCCUAACACUGCCAAUGCCGGCCCCAAGCCCGGAAAAAAGUGGAGGGGGCGG [U24C U37A] has a self-cleavage of 0.45.
With CCGCCUAACACUGCCAAUGCCGGUACCAAGCCCGGAUAAAAUUGGAGGGGGCGG [C25A G42U] the self-cleavage was 0.03.
With CCGCCUAACACUGCCAAUGCCGGUACCAAGCCCGGAUAAAAAUGGAGGGGGCGG [C25A G42A] the self-cleavage was 0.06.
For CCGCCUAACACUGCCAAUGCCGGUACCAAGCCCGGAUAAAACUGGAGGGGGCGG [C25A G42C], the self-cleavage was 0.04.
Work on CCGCCUAACACUGCCAAUGCCGGUACCAAGCCCGGAUAAAAGUUGAGGGGGCGG [C25A G44U] yielded a self-cleavage of 0.06.
Work on CCGCCUAACACUGCCAAUGCCGGUACCAAGCCCGGAUAAAAGUCGAGGGGGCGG [C25A G44C] yielded a self-cleavage of 0.1.
CCGCCUAACACUGCCAAUGCCGGUACCAAGCCCGGAUAAAAGUAGAGGGGGCGG [C25A G44A] gave a self-cleavage of 0.05.
CCGCCUAACACUGCCAAUGCCGGUACCAAGCCCGGAUAAAAGUGGAGGGGGCGG [C25A] gave a self-cleavage of 0.2.
Work on CCGCCUAACACUGCCAAUGCCGGUACCAAGCCCGGAUAAAAGUGUAGGGGGCGG [C25A G45U] yielded a self-cleavage of 0.03.
Work on CCGCCUAACACUGCCAAUGCCGGUACCAAGCCCGGAUAAAAGUGAAGGGGGCGG [C25A G45A] yielded a self-cleavage of 0.03.
CCGCCUAACACUGCCAAUGCCGGUACCAAGCCCGGAUAAAAGUGCAGGGGGCGG [C25A G45C] gave a self-cleavage of 0.03.
For CCGCCUAACACUGCCAAUGCCGGUACCAAGCCCGGAUAAAAGUGGAGGGGGCAG [C25A G53A], the self-cleavage was 0.09.
CCGCCUAACACUGCCAAUGCCGGUACCAAGCCCGGAUAAAAGUGGAGGGGCCGG [C25A G51C] gave a self-cleavage of 0.05.
In the case of CCGCCUAACACUGCCAAUGCCGGUACCAAGCCCGGAUAAAAGUGGAGGGGACGG [C25A G51A], the self-cleavage is reported as 0.1.
With CCGCCUAACACUGCCAAUGCCGGUACCAAGCCCGGAUAAAAGUGGAGGGGUCGG [C25A G51U] the self-cleavage was 0.06.
CCGCCUAACACUGCCAAUGCCGGUACUAAGCCCGGAUAAAAGUGGAGGGGGCGG [C25A C27U] gave a self-cleavage of 0.03.
Work on CCGCCUAACACUGCCAAUGCCGGUACGAAGCCCGGAUAAAAGUGGAGGGGGCGG [C25A C27G] yielded a self-cleavage of 0.03.
With CCGCCUAACACUGCCAAUGCCGGUACAAAGCCCGGAUAAAAGUGGAGGGGGCGG [C25A C27A] the self-cleavage was 0.06.
For CCGCCUAACACUGCCAAUGCCGGUACCAAGCCCGGAUAAAAGUGGAGGGGGUGG [C25A C52U], the self-cleavage was 0.17.
